Published values pooled from the literature.
Target: Mitogen-activated protein kinase kinase kinase 7 (MAP3K7, Homo sapiens, UniProt O43318)
One construct used (O43318 1-606): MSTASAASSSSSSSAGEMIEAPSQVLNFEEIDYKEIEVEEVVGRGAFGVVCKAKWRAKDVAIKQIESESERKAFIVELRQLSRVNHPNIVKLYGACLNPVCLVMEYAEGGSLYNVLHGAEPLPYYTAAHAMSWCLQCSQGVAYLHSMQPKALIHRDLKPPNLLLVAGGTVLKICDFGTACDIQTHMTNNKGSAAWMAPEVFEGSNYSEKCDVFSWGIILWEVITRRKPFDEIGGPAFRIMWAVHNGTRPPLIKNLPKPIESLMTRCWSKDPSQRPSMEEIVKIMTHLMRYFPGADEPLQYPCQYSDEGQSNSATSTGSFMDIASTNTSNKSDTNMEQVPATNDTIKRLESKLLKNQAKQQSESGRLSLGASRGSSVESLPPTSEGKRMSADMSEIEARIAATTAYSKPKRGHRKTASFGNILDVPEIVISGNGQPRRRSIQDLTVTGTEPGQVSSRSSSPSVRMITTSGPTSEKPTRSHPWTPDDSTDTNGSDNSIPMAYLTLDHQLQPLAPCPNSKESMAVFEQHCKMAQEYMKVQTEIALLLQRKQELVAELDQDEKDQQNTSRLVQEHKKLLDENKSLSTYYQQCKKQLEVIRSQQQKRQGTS

SMILES | effect on | action | method | concentration | quantity | value
N#CCCc1ccc2c(c1)-c1[nH]c3ccc([N+](=O)[O-])cc3c1CC(=O)N2 | cell-free assay |  |  | 0.5 µM | remaining signal | 38.1%
C[C@@]1(Cc2ccc(C#N)cc2)C(=O)N(c2cc(Cl)cc(Cl)c2)c2ncc(C(=O)NC3(c4nc(C5CCC5)no4)CC3)n21 | cell-free assay |  | competition with immobilised ligand | 1 µM | remaining binding | 96%
O=C1Nc2ccc(Cl)cc2C1=Cc1cc(Cl)c(O)c(Cl)c1 | cell-free assay |  |  | 0.5 µM | remaining signal | 86.8%
CN(C(=O)c1ccccc1)c1cc(N(C)c2ccc3c(c2)CCc2ccc(C(=O)NCCN4CCOCC4)cc2C3=O)ccc1F | cell-free assay |  | competition with immobilised ligand | 1 µM | remaining binding | 100%
O=C(Nc1cnn(-c2csc(C(=O)NC3COC3)c2)c1)Nc1c(F)cccc1Cl | enzyme activity | inhibitor |  | 5 µM | remaining activity | 109%
CCN(CC)CCNC(=O)c1c(C)[nH]c(/C=C2\C(=O)Nc3ccc(F)cc32)c1C | enzyme activity | inhibitor |  | 10 µM | inhibition | 92%
Cc1ccc(C(=O)Nc2ccc(CN3CCN(C)CC3)c(C(F)(F)F)c2)cc1C#Cc1cnc2cccnn12 | enzyme activity | inhibitor |  | 23.5 nM | remaining activity | 3.3%
Cc1ccc(Nc2nccc(N(C)c3ccc4c(C)n(C)nc4c3)n2)cc1S(N)(=O)=O | enzyme activity | inhibitor |  | 10 µM | inhibition | -4%
CC(C)c1ccc(NC(=O)c2cccs2)c(-c2nc3ccccc3[nH]c2=O)c1 | enzyme activity | inhibitor |  | 1 µM | activity vs control | 106%
O=C(NC[C@@H]1[C@H]2CN(C(=O)OCc3cc(C(F)(F)F)cc(C(F)(F)F)c3)C[C@@H]12)c1ccc2[nH]nnc2c1 | cell-free assay |  | competition with immobilised ligand | 1 µM | remaining binding | 94%
CCN(CC)c1ccc(C2=NNC(=O)CC2C)cc1[N+](=O)[O-] (stereo not drawn) | enzyme activity | inhibitor |  | 10 µM | remaining activity | 107%
Cc1cnc(NC2CCOCC2)nc1-n1cnc(C(=O)NC(CN)c2cc(F)cc(Cl)c2)c1 (stereo not drawn) | enzyme activity | inhibitor | radiometric | 1 µM | remaining activity | 98%
C[C@H](c1ccc(F)cc1)N(Cc1cccc(C(=O)O)c1)C(=O)c1cnc2ccccc2c1 | cell-free assay |  | competition with immobilised ligand | 1 µM | remaining binding | 100%
CC(C)(O)[C@H]1CC[C@H](Nc2ccc3ncc(-c4cccc(C(F)(F)F)c4)n3n2)CC1 | enzyme activity | inhibitor |  | 1 µM | remaining activity | 107%
COc1ccc2cc(OCC3(C(=O)O)CN(C(=O)c4ccc(F)cc4)C3)ccc2c1 | cell-free assay |  | competition with immobilised ligand | 1 µM | remaining binding | 96%
Cn1c(=O)n(-c2ccc(C(C)(C)C#N)cc2)c2c3cc(-c4cnc5ccccc5c4)ccc3ncc21 | enzyme activity | inhibitor |  | 10 µM | remaining activity | 67%
CCCS(=O)(=O)Nc1ccc(F)c(C(=O)c2c[nH]c3ncc(-c4ccc(Cl)cc4)cc23)c1F | enzyme activity | inhibitor |  | 1 µM | inhibition | < 10%
CCCCNc1ncc2c(-c3ccc(F)cc3)nn(C[C@H]3CC[C@H](N)CC3)c2n1 | target engagement in cells | inhibitor | chemoproteomics | 20 mM | inhibition | 16%
